Series [1] in a line: melting temperature; fluorescence melt of hairpins on a sequencing array, two-state fit, raised by 9.35 °C to match UV melts. Conditions: sodium 0.088 M. The method in brief: (§1)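 Folding enthalpy and melting temperature were estimated with bootstrapped two-state fits and combined across four replicates by inverse-variance weighting, with fitted temperatures raised by 9.35 °C to match UV melts. The data were Cy3 fluorescence of library hairpins, with annealed Cy3 and quencher oligos, on a sequenced MiSeq flow cell in 50 mM Na-HEPES pH 8.0, 25 mM NaCl, imaged in 2.5 °C steps up to 60 °C and normalised to pre-quench Cy3 and control constructs.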

The nature of series [2]: folding enthalpy; higher = less favourable; fluorescence melt of hairpins on a sequencing array, two-state fit. Conditions: sodium 0.088 M. The method in brief: as §1

Take GCCTCGCGAAAGCGTAGC ((..(((....)))..)): the Tm in series [1] is 44 °C. Besides, the folding enthalpy in series [2] is -11.8 kcal/mol.

Consider GGTCGCGAAAGCGGGACC ((((((....)))..))), for which, in series [1], the Tm was found to be 52.1 °C. The folding enthalpy in series [2] is -18.9 kcal/mol.

Consider GATTACGGAAACGTAGTC ((.((((....)))).)), for which the Tm in series [1] amounted to 38 °C. Also, in series [2], the folding enthalpy is -25 kcal/mol.

For GCTGACCGAAAGGTTAGC (((.(((....))).))), in series [1], the Tm stood at 58.9 °C. In series [2], the folding enthalpy is -33.8 kcal/mol.

GCGATCGAAAGATCTCGC ((((((....)))..))): the Tm in series [1] was 44.1 °C. Further, in series [2], the folding enthalpy was -20.2 kcal/mol.

GCCGTCGCGAAAGCGGGC (((..(((....)))))): in series [1], the Tm turned out to be 54.5 °C. Further, in series [2], the folding enthalpy was -17.9 kcal/mol.

As to GATCACTCCGGTGATC ((((((....)))))), the Tm in series [1] turned out to be 56.9 °C. Further, in series [2], the folding enthalpy is -37.8 kcal/mol.

Take GCTCCCGAAAGGGGGAGC ((((((....)))..))): the Tm in series [1] was found to be 64.5 °C. In addition, the folding enthalpy in series [2] is -23.8 kcal/mol.

For GCCCGAGGAAACCCGGAC (.(((.(....).))).), the Tm in series [1] stood at 32.7 °C. Moreover, the folding enthalpy in series [2] is -19.3 kcal/mol.

Turning to GATCTAAGGTAGATC ((((((...)))))), the Tm in series [1] amounted to 37.6 °C. Also, in series [2], the folding enthalpy is -20.8 kcal/mol.

For GGCTGCGAAAGCAACGCC ((((((....)))..))), in series [1], the Tm was determined as 56.6 °C. Also, the folding enthalpy in series [2] is -22.1 kcal/mol.

Consider GAACATGCGAAAGCATTC (((..(((....)))))), for which the Tm in series [1] came to 26.6 °C. Further, in series [2], the folding enthalpy is -11 kcal/mol.

Consider GGCGGCGAAAGCCTCGCC ((((((....)))..))), for which the Tm in series [1] came to 55.4 °C. The folding enthalpy in series [2] was -20.8 kcal/mol.

Regarding GCCAAGCGAAAGCTGCGC ((..(((....)))..)), in series [1], the Tm came out at 51.6 °C. Besides, the folding enthalpy in series [2] was -20.8 kcal/mol.

Regarding GCGAGTCCGAAAGGACGC (((..(((....)))))), the Tm in series [1] is 53 °C. Further, the folding enthalpy in series [2] was -9.26 kcal/mol.

As to GGTAGTGCGAAAGCAACC (((..(((....)))))), the Tm in series [1] stood at 32 °C. Moreover, the folding enthalpy in series [2] is -10.8 kcal/mol.

Consider GGAAGAGGAAACCCTTCC (((((.(....).))))), for which, in series [1], the Tm was 37.8 °C. Further, the folding enthalpy in series [2] was -30.7 kcal/mol.

Regarding GTCGACGAAAGTCAAGAC ((((((....)))..))), the Tm in series [1] is 43.8 °C. In series [2], the folding enthalpy was -20.4 kcal/mol.

With GTCTGTGGAAACATGGAC (((..((....))..))), the Tm in series [1] amounted to 37.3 °C. Also, the folding enthalpy in series [2] was -26.8 kcal/mol.

As for GTAGGCGAAAGCCGCTAC ((((((....)))..))), in series [1], the Tm stood at 43.4 °C. In addition, in series [2], the folding enthalpy was -8.76 kcal/mol.

On to GGGGAGCGAAAGCTTCCC (((.(((....))).))), for which, in series [1], the Tm came to 68.2 °C. Also, the folding enthalpy in series [2] is -36.5 kcal/mol.

Consider GGAATACGAAAGTATCC (((.(((....)))))), for which the Tm in series [1] is 42.8 °C. In addition, the folding enthalpy in series [2] is -17.9 kcal/mol.

With GAGATAGGAAACTATCCC (.(((((....))))).), the Tm in series [1] was 30.1 °C. In addition, the folding enthalpy in series [2] was -16.4 kcal/mol.

Consider GACTACGAAAGTAGAGTC ((((((....)))..))), for which the Tm in series [1] came to 34.7 °C. Also, the folding enthalpy in series [2] is -13.7 kcal/mol.

Turning to GCGAAGGCTCGC ((((....)))), in series [1], the Tm is 46.9 °C. In series [2], the folding enthalpy is -14.4 kcal/mol.

Turning to GAGAACGAAAGTTTCTC ((((((....))).))), the Tm in series [1] worked out at 43.5 °C. In addition, the folding enthalpy in series [2] is -25.1 kcal/mol.

For the sequence GATCCGGGGCCGGATC ((((((....)))))), in series [1], the Tm stood at 61 °C. Also, in series [2], the folding enthalpy was -41.4 kcal/mol.

For the sequence GTCCGGGGAAACTCGGAC (((((.(....).))))), the Tm in series [1] was 58.9 °C. In series [2], the folding enthalpy was -40.9 kcal/mol.

As to GTCATGCGAAAGCAAGAC (((.(((....))).))), in series [1], the Tm is 52.4 °C. For the same sequence, the folding enthalpy in series [2] is -29.6 kcal/mol.

For the sequence GGCGGCGAAAGCCTGCC ((((((....))).))), in series [1], the Tm was found to be 68.5 °C. Besides, the folding enthalpy in series [2] is -18.9 kcal/mol.

Consider GTTATGGGAAACCATGAC ((.((((....)))).)), for which the Tm in series [1] stood at 43.5 °C. Further, in series [2], the folding enthalpy is -34.4 kcal/mol.

As for GTCAGGGGAAACCTTGAC ((((.((....)).)))), the Tm in series [1] came out at 47.2 °C. In addition, the folding enthalpy in series [2] was -28.1 kcal/mol.

GTTACCGGAAACGGTAAC (((((((....))))))): the Tm in series [1] came out at 63.2 °C. The folding enthalpy in series [2] was -42.4 kcal/mol.

In the case of GCGTACGGAAACGTATGC ((.((((....)))).)), the Tm in series [1] was 55.9 °C. In addition, the folding enthalpy in series [2] is -40.1 kcal/mol.

As to GCCTATGAAAATAGGC ((((((....)))))), the Tm in series [1] amounted to 58.9 °C. In series [2], the folding enthalpy was -34 kcal/mol.

In the case of GTCTCCGAAAGGAGGGAC ((((((....)))..))), in series [1], the Tm came to 41.7 °C. In addition, in series [2], the folding enthalpy is -9.56 kcal/mol.

For the sequence GCGTAGAAACGC ((((....)))), the Tm in series [1] stood at 48 °C. Further, in series [2], the folding enthalpy was -18.6 kcal/mol.

These data come from the array DNA melting data of Ke et al. (doi:10.1101/2024.01.08.574731).
